The target in experiment [1] is T1, Recombinant human Dok1 PTB domain (amino acids 140–268) (Homo sapiens, UniProt Q99704).
T1 sequence (Q99704 140-268): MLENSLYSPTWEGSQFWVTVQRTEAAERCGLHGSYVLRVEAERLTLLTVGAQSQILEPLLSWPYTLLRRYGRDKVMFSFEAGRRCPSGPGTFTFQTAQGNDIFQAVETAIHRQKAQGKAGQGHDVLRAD
Format: binding. In short, it runs like this:
(§1)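 On a BIAcore 3000, ~4000 RU streptavidin was amine-coupled to CM5 chips at 25°C, then 50–150 RU biotinylated human phosphotyrosine peptides (CD200R tail, singly or doubly phosphorylated) were captured. Increasing concentrations of monomeric recombinant soluble PTB domain were passed over at 37°C to reach equilibrium binding. Signal from non-phosphorylated-peptide or streptavidin-only flow cells was subtracted, and the data were fitted to hyperbolas.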

Experiment [2] deals with T2, Recombinant human Dok2 PTB domain (amino acids 133–259) (Homo sapiens, UniProt O60496).
T2 sequence (O60496 133-259): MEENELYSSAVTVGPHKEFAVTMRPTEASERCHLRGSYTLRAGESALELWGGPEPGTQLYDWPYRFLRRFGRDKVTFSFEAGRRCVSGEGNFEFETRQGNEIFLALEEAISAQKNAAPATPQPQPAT
Format: binding. The method in brief: as §1

Experiment [3] deals with CD200R pY1 peptide (human). The experiment can be described thus: SPR. On the technique in general: Surface plasmon resonance follows binding to a sensor surface in real time, without labels.
CD200R pY1 peptide (human), sequence (Q8TD46 309-329): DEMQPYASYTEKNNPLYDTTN
Experiment [4] addresses CD200R pY1,3 peptide (human). The experiment is described as follows: SPR.
Experiment [5] has as its target CD200R pY3 peptide (human). The experiment is described as follows: SPR.
Experiment [6] addresses CD200R pY1,2 peptide (human). The experiment can be described thus: SPR.
The target in experiment [7] is T3, Recombinant human Dok2 PTB domain (amino acids 133-259) (human, UniProt O60496 133-259).
T3 sequence (looked up): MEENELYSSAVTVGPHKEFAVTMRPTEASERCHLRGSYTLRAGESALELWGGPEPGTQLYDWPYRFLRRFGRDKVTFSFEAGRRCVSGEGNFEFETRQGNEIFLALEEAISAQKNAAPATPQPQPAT
The experiment can be described thus: SPR.

Experiment [8] concerns the target T4, Recombinant human Dok1 PTB domain (amino acids 140-268) (human, UniProt Q99704 140-268).
T4 sequence (looked up): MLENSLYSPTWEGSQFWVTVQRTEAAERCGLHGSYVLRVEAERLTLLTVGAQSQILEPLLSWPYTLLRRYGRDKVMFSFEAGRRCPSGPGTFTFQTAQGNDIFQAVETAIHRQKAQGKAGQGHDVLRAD
The experiment can be described thus: SPR.

Non-standard residues stand in square brackets, D forms with d. Residues, ends and D or L forms follow the SMILES beside them. No end group written: not given here. *: point of attachment. Biotin = O=C1N[C@H]2[C@H](CS[C@H]2CCCCC(=O)*)N1; pY = N[C@@H](Cc1ccc(OP(=O)(O)O)cc1)C(=O)O

Turning to `CSCC[C@H](NC(=O)[C@H](CCC(=O)O)NC(=O)[C@H](CC(=O)O)NC(=O)CCCC[C@@H]1SC[C@@H]2NC(=O)N[C@@H]21)C(=O)N[C@@H](CCC(N)=O)C(=O)N1CCC[C@H]1C(=O)N[C@@H](Cc1ccc(OP(=O)(O)O)cc1)C(=O)N[C@@H](C)C(=O)N[C@@H](CO)C(=O)N[C@@H](Cc1ccc(OP(=O)(O)O)cc1)C(=O)N[C@H](C(=O)N[C@@H](CCC(=O)O)C(=O)N[C@@H](CCCCN)C(=O)N[C@@H](CC(N)=O)C(=O)N[C@@H](CC(N)=O)C(=O)N1CCC[C@H]1C(=O)N[C@@H](CC(C)C)C(=O)N[C@@H](Cc1ccc(O)cc1)C(=O)N[C@@H](CC(=O)O)C(=O)N[C@H](C(=O)N[C@H](C(=O)N[C@@H](CC(N)=O)C(=O)O)[C@@H](C)O)[C@@H](C)O)[C@@H](C)O` [CD200R pY1,2] (Biotin-DEMQP[pY]AS[pY]TEKNNPLYDTTN-OH), the Kd (as a rule, the concentration at which binding is half-saturated) in experiment [1] amounted to 8.4 µM.
Consider `CSCC[C@H](NC(=O)[C@H](CCC(=O)O)NC(=O)[C@H](CC(=O)O)NC(=O)CCCC[C@@H]1SC[C@@H]2NC(=O)N[C@@H]21)C(=O)N[C@@H](CCC(N)=O)C(=O)N1CCC[C@H]1C(=O)N[C@@H](Cc1ccc(OP(=O)(O)O)cc1)C(=O)N[C@@H](C)C(=O)N[C@@H](CO)C(=O)N[C@@H](Cc1ccc(O)cc1)C(=O)N[C@H](C(=O)N[C@@H](CCC(=O)O)C(=O)N[C@@H](CCCCN)C(=O)N[C@@H](CC(N)=O)C(=O)N[C@@H](CC(N)=O)C(=O)N1CCC[C@H]1C(=O)N[C@@H](CC(C)C)C(=O)N[C@@H](Cc1ccc(OP(=O)(O)O)cc1)C(=O)N[C@@H](CC(=O)O)C(=O)N[C@H](C(=O)N[C@H](C(=O)N[C@@H](CC(N)=O)C(=O)O)[C@@H](C)O)[C@@H](C)O)[C@@H](C)O` [CD200R pY1,3] (Biotin-DEMQP[pY]ASYTEKNNPL[pY]DTTN-OH), for which the Kd in experiment [2] stood at 0.6 µM; in experiment [1], 6.2 µM.
Regarding `CSCC[C@H](NC(=O)[C@H](CCC(=O)O)NC(=O)[C@H](CC(=O)O)NC(=O)CCCC[C@@H]1SC[C@@H]2NC(=O)N[C@@H]21)C(=O)N[C@@H](CCC(N)=O)C(=O)N1CCC[C@H]1C(=O)N[C@@H](Cc1ccc(OP(=O)(O)O)cc1)C(=O)N[C@@H](C)C(=O)N[C@@H](CO)C(=O)N[C@@H](Cc1ccc(O)cc1)C(=O)N[C@H](C(=O)N[C@@H](CCC(=O)O)C(=O)N[C@@H](CCCCN)C(=O)N[C@@H](CC(N)=O)C(=O)N[C@@H](CC(N)=O)C(=O)N1CCC[C@H]1C(=O)N[C@@H](CC(C)C)C(=O)N[C@@H](Cc1ccc(O)cc1)C(=O)N[C@@H](CC(=O)O)C(=O)N[C@H](C(=O)N[C@H](C(=O)N[C@@H](CC(N)=O)C(=O)O)[C@@H](C)O)[C@@H](C)O)[C@@H](C)O` [CD200R pY1] (Biotin-DEMQP[pY]ASYTEKNNPLYDTTN-OH), the Kd in experiment [1] is 14 µM.
On to `CSCC[C@H](NC(=O)[C@H](CCC(=O)O)NC(=O)[C@H](CC(=O)O)NC(=O)CCCC[C@@H]1SC[C@@H]2NC(=O)N[C@@H]21)C(=O)N[C@@H](CCC(N)=O)C(=O)N1CCC[C@H]1C(=O)N[C@@H](Cc1ccc(O)cc1)C(=O)N[C@@H](C)C(=O)N[C@@H](CO)C(=O)N[C@@H](Cc1ccc(O)cc1)C(=O)N[C@H](C(=O)N[C@@H](CCC(=O)O)C(=O)N[C@@H](CCCCN)C(=O)N[C@@H](CC(N)=O)C(=O)N[C@@H](CC(N)=O)C(=O)N1CCC[C@H]1C(=O)N[C@@H](CC(C)C)C(=O)N[C@@H](Cc1ccc(OP(=O)(O)O)cc1)C(=O)N[C@@H](CC(=O)O)C(=O)N[C@H](C(=O)N[C@H](C(=O)N[C@@H](CC(N)=O)C(=O)O)[C@@H](C)O)[C@@H](C)O)[C@@H](C)O` [CD200R pY3] (Biotin-DEMQPYASYTEKNNPL[pY]DTTN-OH), for which the Kd in experiment [2] was 1.4 µM; in experiment [1], 7.3 µM.
Consider `CC[C@H](C)[C@H](NC(=O)[C@H](CCC(=O)O)NC(=O)[C@@H](NC(=O)CCCC[C@@H]1SC[C@@H]2NC(=O)N[C@@H]21)[C@@H](C)O)C(=O)N[C@H](C(=O)N[C@@H](CC(N)=O)C(=O)N1CCC[C@H]1C(=O)N[C@@H](CC(N)=O)C(=O)N[C@@H](Cc1ccc(OP(=O)(O)O)cc1)C(=O)N[C@@H](CCSC)C(=O)NCC(=O)N[C@H](C(=O)NCC(=O)N1CCC[C@H]1C(=O)O)C(C)C)[C@@H](C)CC` [SHIP pY917] (Biotin-TEIINPN[pY]MGVGP-OH), for which, in experiment [1], the Kd stood at 13 µM.
The same measure, in the same setting: for `CSCC[C@H](NC(=O)[C@H](CCC(=O)O)NC(=O)CCCC[C@@H]1SC[C@@H]2NC(=O)N[C@@H]21)C(=O)N[C@@H](Cc1ccccc1)C(=O)N[C@@H](CCC(=O)O)C(=O)N[C@@H](CC(N)=O)C(=O)N1CCC[C@H]1C(=O)N[C@@H](CC(C)C)C(=O)N[C@@H](Cc1ccc(OP(=O)(O)O)cc1)C(=O)NCC(=O)N[C@@H](CO)C(=O)N[C@@H](CC(C)C)C(=O)N[C@@H](CO)C(=O)N[C@@H](CO)C(=O)O` [SHIP pY1022] (Biotin-EMFENPL[pY]GSLSS-OH) the value was 13 µM.
On to “Recombinant human Dok1 PTB domain (amino acids 140-268) (from UniProt Q99704 140-268) (domain or fragment)”, for which the Kd in experiment [3] was found to be 14 µM; in experiment [4] it was 6.2 µM; in experiment [5], 7.3 µM; in experiment [6], 8.4 µM.
For the molecule “Recombinant human Dok2 PTB domain (amino acids 133-259) (from UniProt O60496 133-259) (domain or fragment)”, the Kd was determined as 0.6 µM in experiment [4] and 1.4 µM in experiment [5].

B1: SHIP pY917 peptide (peptide)
peptide: Biotin-TEIINPN[pY]MGVGP
Consider B1, for which, in experiment [7], the Kd is over 30 µM.

B2: Dok2 pY139 peptide (peptide)
peptide: Biotin-CMEENEL[pY]SSAV
Regarding B2, the Kd in experiment [8] turned out to be 3.3 µM.

B3: Dok1 pY146 peptide (peptide)
peptide: Biotin-EMLENSL[pY]SPTW
As to B3, the Kd in experiment [8] stood at 6.9 µM.

These data come from publication PMC2788151 (Journal of immunology (Baltimore, Md. : 1950), 2009).
